# What was measured:
# Assay type in all cases: functional
# Haemophilus influenzae [1] = assay: Antimicrobial activity against Haemophilus influenzae H128 after 24 hrs by broth microdilution method; details: H128, 24 h
# Method in brief: (§1)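 Broth microdilution following NCCLS M7-A4; ATCC strains and clinical isolates from a provincial hospital.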
# Staphylococcus aureus [2] = assay: Antimicrobial activity against Staphylococcus aureus isolate CL 939 after 24 hrs by broth microdilution method; details: isolate CL 939, 24 h
# Method in brief: (§2)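 Broth microdilution following NCCLS M7-A4, using ATCC strains and clinical isolates from a provincial hospital.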
# Staphylococcus aureus [3] = assay: Antimicrobial activity against Staphylococcus aureus isolate 929035 after 24 hrs by broth microdilution method; details: isolate 929035, 24 h; method in brief: as §1
# Staphylococcus aureus [4] = assay: Antimicrobial activity against Staphylococcus aureus WCUH29 after 24 hrs by broth microdilution method; details: WCUH29, 24 h; method in brief: as §1
# Streptococcus pneumoniae [5] = assay: Antimicrobial activity against Streptococcus pneumoniae ERY2 after 24 hrs by broth microdilution method; details: ERY2, 24 h; method in brief: as §1
# Staphylococcus aureus [6] = assay: Antimicrobial activity against Staphylococcus aureus isolate RN4220 pmz1 after 24 hrs by broth microdilution method; details: isolate RN4220 pmz1, 24 h; method in brief: as §2
# Haemophilus influenzae [7] = assay: Antimicrobial activity against Haemophilus influenzae Q1 after 24 hrs by broth microdilution method; details: Q1, 24 h; method in brief: as §1
# Staphylococcus aureus [8] = assay: Antimicrobial activity against Staphylococcus aureus isolate Ealing 23 after 24 hrs by broth microdilution method; details: isolate Ealing 23, 24 h; method in brief: as §2
# Haemophilus influenzae [9] = assay: Antimicrobial activity against AcrA-deficient Haemophilus influenzae H128 after 24 hrs by broth microdilution method; details: H128, 24 h; method in brief: as §1
# Staphylococcus aureus [10] = assay: Antimicrobial activity against Staphylococcus aureus isolate OGA833 after 24 hrs by broth microdilution method; details: isolate OGA833, 24 h; method in brief: as §1
# Staphylococcus aureus [11] = assay: Antimicrobial activity against Staphylococcus aureus isolate 929003 after 24 hrs by broth microdilution method; details: isolate 929003, 24 h; method in brief: as §1
# Staphylococcus aureus [12] = assay: Antimicrobial activity against Staphylococcus aureus isolate Smith ATCC 13709 after 24 hrs by broth microdilution method; details: isolate Smith ATCC 13709, 24 h; method in brief: as §2
# Staphylococcus aureus [13] = assay: Antimicrobial activity against Staphylococcus aureus isolate CARTER 37 after 24 hrs by broth microdilution method; details: isolate CARTER 37, 24 h; method in brief: as §2
# Staphylococcus aureus [14] = assay: Antimicrobial activity against Staphylococcus aureus isolate PAV 5 after 24 hrs by broth microdilution method; details: isolate PAV 5, 24 h; method in brief: as §1
# Staphylococcus aureus [15] = assay: Antimicrobial activity against Staphylococcus aureus isolate SWEETING after 24 hrs by broth microdilution method; method in brief: as §2
# Streptococcus pyogenes [16] = assay: Antimicrobial activity against Streptococcus pyogenes 1307006P after 24 hrs by broth microdilution method; method in brief: as §1
# Staphylococcus aureus [17] = assay: Antimicrobial activity against Staphylococcus aureus isolate RN1024 after 24 hrs by broth microdilution method; details: isolate RN1024, 24 h; method in brief: as §2
# Streptococcus pneumoniae [18] = assay: Antimicrobial activity against Streptococcus pneumoniae 1629 after 24 hrs by broth microdilution method; details: Streptococcus pneumoniae, 1629, 24 h; method in brief: as §1
# Streptococcus pyogenes [19] = assay: Antimicrobial activity against Streptococcus pyogenes 1308007P after 24 hrs by broth microdilution method; method in brief: as §1
# Staphylococcus aureus [20] = assay: Antimicrobial activity against Staphylococcus aureus isolate MN 1255 after 24 hrs by broth microdilution method; details: isolate MN 1255, 24 h; method in brief: as §1
# Staphylococcus aureus [21] = assay: Antimicrobial activity against Staphylococcus aureus OXFORD after 24 hrs by broth microdilution method; method in brief: as §2
# Staphylococcus aureus [22] = assay: Antimicrobial activity against Staphylococcus aureus isolate 934335 after 24 hrs by broth microdilution method; details: isolate 934335, 24 h; method in brief: as §1
# Escherichia coli = assay: Antimicrobial activity against Escherichia coli isolate 3 after 24 hrs by broth microdilution method; details: isolate 3, 24 h; method in brief: as §1
# Staphylococcus aureus [23] = assay: Antimicrobial activity against Staphylococcus aureus isolate RN1030 after 24 hrs by broth microdilution method; details: isolate RN1030, 24 h; method in brief: as §2
# Staphylococcus aureus [24] = assay: Antimicrobial activity against Staphylococcus aureus isolate NEQAS 4026 after 24 hrs by broth microdilution method; details: isolate NEQAS 4026, 24 h; method in brief: as §1
# Staphylococcus aureus [25] = assay: Antimicrobial activity against Staphylococcus aureus isolate CL 938 after 24 hrs by broth microdilution method; details: isolate CL 938, 24 h; method in brief: as §1
# Staphylococcus aureus [26] = assay: Antimicrobial activity against Staphylococcus aureus isolate RUSSELL after 24 hrs by broth microdilution method; method in brief: as §2
# Staphylococcus aureus [27] = assay: Antimicrobial activity against Staphylococcus aureus isolate NEQAS 4158 after 24 hrs by broth microdilution method; details: isolate NEQAS 4158, 24 h; method in brief: as §1
# Staphylococcus aureus [28] = assay: Antimicrobial activity against Staphylococcus aureus isolate F89 after 24 hrs by broth microdilution method; details: isolate F89, 24 h; method in brief: as §1
# Staphylococcus aureus [29] = assay: Antimicrobial activity against Staphylococcus aureus isolate Ealing 32 after 24 hrs by broth microdilution method; details: isolate Ealing 32, 24 h; method in brief: as §1
# Staphylococcus aureus [30] = assay: Antimicrobial activity against Staphylococcus aureus ATCC 29213 after 24 hrs by broth microdilution method; details: ATCC 29213, 24 h; method in brief: as §1
# Streptococcus pneumoniae [31] = assay: Antimicrobial activity against Streptococcus pneumoniae N1387 after 24 hrs by broth microdilution method; details: N1387, 24 h; method in brief: as §1
# Enterococcus faecalis = assay: Antimicrobial activity against Enterococcus faecalis Isolate 1 after 24 hrs by broth microdilution method; details: Isolate 1, 24 h; method in brief: as §1
# Staphylococcus aureus [32] = assay: Antimicrobial activity against Staphylococcus aureus isolate 306 after 24 hrs by broth microdilution method; details: isolate 306, 24 h; method in brief: as §1
# Staphylococcus aureus [33] = assay: Antimicrobial activity against Staphylococcus aureus isolate MILES HALL after 24 hrs by broth microdilution method; method in brief: as §2
# Staphylococcus aureus [34] = assay: Antimicrobial activity against Staphylococcus aureus isolate 934387 after 24 hrs by broth microdilution method; details: isolate 934387, 24 h; method in brief: as §2
# Staphylococcus aureus [35] = assay: Antimicrobial activity against Staphylococcus aureus isolate 934334 after 24 hrs by broth microdilution method; details: isolate 934334, 24 h; method in brief: as §1
# Enterococcus faecium = assay: Antimicrobial activity against Enterococcus faecium X7501 after 24 hrs by broth microdilution method; details: X7501, 24 h; method in brief: as §1
# Staphylococcus aureus [36] = assay: Antimicrobial activity against Staphylococcus aureus isolate 68/8684 after 24 hrs by broth microdilution method; details: isolate 68/8684, 24 h; method in brief: as §1
# Staphylococcus aureus [37] = assay: Antimicrobial activity against Staphylococcus aureus isolate A53 after 24 hrs by broth microdilution method; details: isolate A53, 24 h; method in brief: as §2
# Staphylococcus aureus [38] = assay: Antimicrobial activity against Staphylococcus aureus isolate CL 1033 after 24 hrs by broth microdilution method; details: isolate CL 1033, 24 h; method in brief: as §1
# Staphylococcus aureus [39] = assay: Antimicrobial activity against Staphylococcus aureus isolate 934324 after 24 hrs by broth microdilution method; details: isolate 934324, 24 h; method in brief: as §1
# Moraxella catarrhalis = assay: Antimicrobial activity against Moraxella catarrhalis 1502 after 24 hrs by broth microdilution method; details: Moraxella catarrhalis, 1502, 24 h; method in brief: as §1
structure (smiles),measurement,setting,value
CC1(C)S[C@@H]2[C@H](NC(=O)[C@H](N)c3ccc(O)cc3)C(=O)N2[C@H]1C(=O)O [AMOXICILLIN],MIC,Haemophilus influenzae [1],32 µg/mL
same,MIC,Staphylococcus aureus [2],2 µg/mL
same,MIC,Staphylococcus aureus [3],> 16 µg/mL
same,MIC,Staphylococcus aureus [4],64 µg/mL
same,MIC,Streptococcus pneumoniae [5],≤ 0.06 µg/mL
same,MIC,Staphylococcus aureus [6],0.125 µg/mL
same,MIC,Haemophilus influenzae [7],0.25 µg/mL
same,MIC,Staphylococcus aureus [8],0.5 µg/mL
same,MIC,Haemophilus influenzae [9],64 µg/mL
same,MIC,Staphylococcus aureus [10],> 16 µg/mL
same,MIC,Staphylococcus aureus [11],> 16 µg/mL
same,MIC,Staphylococcus aureus [12],0.125 µg/mL
same,MIC,Staphylococcus aureus [13],0.25 µg/mL
same,MIC,Staphylococcus aureus [14],> 16 µg/mL
same,MIC,Staphylococcus aureus [15],0.125 µg/mL
same,MIC,Streptococcus pyogenes [16],≤ 0.06 µg/mL
same,MIC,Staphylococcus aureus [17],> 16 µg/mL
same,MIC,Streptococcus pneumoniae [18],≤ 0.06 µg/mL
same,MIC,Streptococcus pyogenes [19],≤ 0.06 µg/mL
same,MIC,Staphylococcus aureus [20],> 16 µg/mL
same,MIC,Staphylococcus aureus [21],0.125 µg/mL
same,MIC,Staphylococcus aureus [22],> 16 µg/mL
same,MIC,Escherichia coli,1 µg/mL
same,MIC,Staphylococcus aureus [23],> 16 µg/mL
same,MIC,Staphylococcus aureus [24],> 16 µg/mL
same,MIC,Staphylococcus aureus [25],> 16 µg/mL
same,MIC,Staphylococcus aureus [26],> 16 µg/mL
same,MIC,Staphylococcus aureus [27],> 16 µg/mL
same,MIC,Staphylococcus aureus [28],2 µg/mL
same,MIC,Staphylococcus aureus [29],1 µg/mL
same,MIC,Staphylococcus aureus [30],1 µg/mL
same,MIC,Streptococcus pneumoniae [31],2 µg/mL
same,MIC,Enterococcus faecalis,0.5 µg/mL
same,MIC,Staphylococcus aureus [32],> 16 µg/mL
same,MIC,Staphylococcus aureus [33],0.25 µg/mL
same,MIC,Staphylococcus aureus [34],> 16 µg/mL
same,MIC,Staphylococcus aureus [35],> 16 µg/mL
same,MIC,Enterococcus faecium,16 µg/mL
same,MIC,Staphylococcus aureus [36],> 16 µg/mL
same,MIC,Staphylococcus aureus [37],0.125 µg/mL
same,MIC,Staphylococcus aureus [38],> 16 µg/mL
same,MIC,Staphylococcus aureus [39],> 16 µg/mL
same,MIC,Moraxella catarrhalis,≤ 0.06 µg/mL

# — ChEMBL document CHEMBL3352487, “Synthesis, antibacterial activity, and biological evaluation of formyl hydroxyamino derivatives as novel potent peptide deformylase inhibitors against drug-resistant bacteria” (Eur J Med Chem, 2014)
